# Bioassay records: PubChem BioAssay, The Scripps Research Institute Molecular Screening Center
# HGIII-sPLA2 inh: human group III sPLA2 inhibitors, primary screen, biochemical, QFRET, BODIPY PC-A2 liposome substrate. Group 3 secretory phospholipase A2 (Homo sapiens), Q9NZ20. QFRET BODIPY PC-A2 liposome hydrolysis, fluorescence. inhibition, % at 12.2 µM. 370,000 tested, 0.56% active. AID 743126, 2013;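 active means inhibition above mean plus 3 SD of compounds lying within the high and low control bounds, cut at about 19% in these data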;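 further: 0% = median of test compound wells and 100% = no enzyme DMSO wells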
# Target sequence (Q9NZ20 whole entry, looked up): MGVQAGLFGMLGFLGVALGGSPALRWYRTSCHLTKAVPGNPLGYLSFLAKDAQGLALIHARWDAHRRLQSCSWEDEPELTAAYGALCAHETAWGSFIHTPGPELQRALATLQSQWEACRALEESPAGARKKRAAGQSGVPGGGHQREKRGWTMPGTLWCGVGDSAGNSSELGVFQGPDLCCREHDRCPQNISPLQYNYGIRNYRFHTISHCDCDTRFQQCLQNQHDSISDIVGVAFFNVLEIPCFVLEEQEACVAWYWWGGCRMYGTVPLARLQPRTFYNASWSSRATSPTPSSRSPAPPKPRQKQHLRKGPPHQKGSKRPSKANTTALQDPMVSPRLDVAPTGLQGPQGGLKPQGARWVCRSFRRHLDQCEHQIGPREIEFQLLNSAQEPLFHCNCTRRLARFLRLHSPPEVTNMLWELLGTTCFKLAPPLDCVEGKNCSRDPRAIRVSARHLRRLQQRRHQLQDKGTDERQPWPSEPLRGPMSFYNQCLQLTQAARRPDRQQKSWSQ
# TbMetRS inhib: T. brucei MetRS inhibitors, primary screen, biochemical, luminescence | methionyl-tRNA synthetase (Trypanosoma brucei brucei) | purified T. brucei MetRS, ATP depletion, Kinase-Glo luminescence | inhibition, % at 11.9 µM | 360,000 tested, 0.4% active | AID 624268, 2012;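 active means inhibition above a per-plate cutoff of the control wells' mean inhibition plus 3 SD, cut at about 5.5% in these data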;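 further: 0% = DMSO wells median and 100% = median of wells with control inhibitor compound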
#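 Material – parasite MetRS enzyme · Medium – HEPES-MgCl2-KCl buffer plus DTT, spermine, BSA, pyrophosphatase · Reagent – ATP, methionine and E. coli bulk tRNA substrates · Times – 15 min enzyme-compound preincubation, 2 h reaction, 10 min detection, 25 °C · Measured by – luminescence of leftover ATP · Evaluation – percent inhibition relative to median high and low control wells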
# PLC-gamma1 inh: PLC-gamma1 enzyme inhibitors, primary screen, biochemical, fluorescence, purified enzyme | 1-phosphatidylinositol 4,5-bisphosphate phosphodiesterase gamma-1 (Homo sapiens), P19174 | fluorogenic substrate | inhibition, % at 12.2 µM | 370,000 tested, 0.84% active | AID 720700, 2013; in the data active means inhibition above about 9.5%
# PLC-beta3 inh: human PLC-beta3 inhibitors, primary screen, biochemical, fluorescence | inhibition, % at 12.2 µM | 370,000 tested, 0.18% active | 1-phosphatidylinositol 4,5-bisphosphate phosphodiesterase beta-3 (Homo sapiens), Q01970 | Purified PLC-beta3, fluorogenic substrate | AID 720704, 2013; in the data active means inhibition above about 11%;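 further: 0% = median of compound wells on plate and 100% = full blocker control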
# Numbers without * were called inactive; . = no result given. Compounds with a hit are over-represented: about 1.9% of the library has one in this group of screens.
SMILES,HGIII-sPLA2 inh,TbMetRS inhib,PLC-gamma1 inh,PLC-beta3 inh
C#CCN1CC(COc2ccccc2)Oc2cccc(Oc3ccc(C(C)C)cc3)c2S1(=O)=O (stereo not given),3.5,.,-2.0,-1.6
O=C(CCCN1C(=O)S/C(=C\c2ccccc2)C1=O)NNC(=O)c1ccccc1O,24.5*,0.0,-0.7,-2.9
CN(c1c2c(nc3ncnn13)CCCC2)C1CCCCC1,-0.3,.,-3.2,-3.0
CCOc1ccc(C(=O)Nc2cc(-c3nc4ccccc4[nH]3)ccc2C)cc1[N+](=O)[O-],-32.0,13.5*,1.1,3.1
COCC1CN(CCc2ccc(F)cc2)S(=O)(=O)c2c(OCCN3C(=O)[C@@H]4[C@H](C3=O)[C@@H]3C=C[C@H]4C3)cccc2O1 (stereo not given in full),-7.4,.,1.9,1.1
COc1ccc(C(=O)N2CCC(N3CCN(c4ccccc4)CC3)CC2)cc1OC,-0.5,-1.1,2.6,4.7
O=C(CSc1nnc(SCc2cccc3ccccc23)s1)c1ccc(F)cc1,-20.7,.,-1.8,-2.9
NNc1nc2c(Cl)ccc(Cl)c2s1,21.9*,-0.6,-14.5,-14.4
COc1cc(/C=N/NC(=O)C(Cc2c[nH]c3ccccc23)NC(=O)OCc2ccccc2)cc([N+](=O)[O-])c1O (stereo not given),-37.6,-0.2,11.4*,9.5
O=C(Nc1ccc(Cl)c(Cl)c1)Nc1ccc(N2CCCC2)c(S(=O)(=O)Nc2ccccc2Cl)c1,2.5,0.0,1.1,-4.9
O=C(Nc1ccc(N2CCCC2)cc1)c1cc(Cl)ccc1Cl,-0.3,-0.3,-4.7,-17.1
O=C(COC(=O)CNC(=O)c1ccc(Cl)cc1Cl)NC(=O)NCc1ccccc1,14.3,-0.1,10.9*,-1.1
CC(C)NC(=O)CSc1ccccc1C(=O)N1CCN(S(=O)(=O)Cc2ccccc2)CC1,3.1,-0.5,10.6*,-1.6
Cc1ccccc1N1CCN(C(=O)CN2C(=O)CC(C)(C)S(=O)(=O)c3ccccc32)CC1,0.0,.,0.7,0.0
O=C(NCc1nc2ccccc2[nH]1)C1=C[C@@H](c2ccccc2)C[C@@H](OCCCCO)O1,-12.7,69.6*,-3.1,-2.2
CCOc1ccc(CCNC(=O)c2cc(-c3ccccc3)c(N3CCOCC3)s2)cc1OC,-3.4,.,-5.6,-9.1
O=C(CCN1C(=O)/C(=C/c2ccco2)SC1=S)Nc1ccc(C(=O)O)c(O)c1,-23.1,1.3,29.2*,-16.7
O=C(OCn1nnc2ccccc2c1=O)c1cccnc1Cl,6.9,1.4,11.9*,7.9
NS(=O)(=O)c1ccc(N=Nc2ccc(O)c3ncccc23)cc1,46.2*,-1.8,0.6,-5.6
O=C(Cn1cnc2ccccc21)Nc1cccc(S(=O)(=O)N2CCCC2)c1,.,35.9*,.,.
N#Cc1c(NC(=O)c2ccccc2Cl)n(Cc2ccccc2)c2nc3ccccc3nc12,-32.2,6.8*,-226.5,-251.2
COC(=O)C(=O)/C=C(\O)c1ccc(C)cc1,27.0*,-1.1,-2.0,-3.2
CN(C(=O)c1cccc(NC(=O)Cc2cccc(NC(=O)C3CCN(C(=O)C4CC4)CC3)c2)c1)C1CC1,9.0,0.3,13.1*,10.4
Nc1nc(SCC(=O)Nc2ccccc2-c2ccccc2)n[nH]1,2.8,0.0,-2.0,0.7
O=C(COC(=O)c1ccc(O)cc1O)NC12CC3CC(CC(C3)C1)C2,-38.5,-0.2,6.9,-0.9
SMILES,HGIII-sPLA2 inh,TbMetRS inhib,PLC-gamma1 inh,PLC-beta3 inh
O=C(O)c1cc(N2N=C(C(F)(F)F)/C(=C/C=C/c3ccco3)C2=O)ccc1Cl,-9.4,1.3,62.7*,1.1
COC(=O)c1cc(NC(=O)NC2CCCCN(Cc3cccc(Cl)c3)C2=O)cc(C(=O)OC)c1 (stereo not given),0.6,.,-0.6,-1.2
O=C(CSc1nnc(-c2cccnc2)n1-c1ccc(Cl)cc1)Nc1cccc2ccccc12,-11.8,.,0.5,-0.6
O=C(Nc1ccc(Br)cc1)c1cccc(S(=O)(=O)Nc2cnc3ccccc3c2)c1,-110.7,64.9*,-15.3,-17.2
O=C(c1cc(F)ccc1F)N1CCC(Oc2cccnc2)CC1,-6.2,.,1.8,1.7
Oc1c(C=C2N=c3ccccc3=N2)sc(=S)n1-c1ccccc1,4.4,0.4,0.5,-4.4
COc1ccc(C(c2c(O)ccc3ccccc23)N2CCOCC2)c(OC)c1 (stereo not given),19.7*,-0.2,-4.0,-6.7
COc1ccc(N2C(=O)C(CC(=O)Nc3ccccc3)N(Cc3cccs3)C2=O)cc1 (stereo not given),-5.5,-0.3,0.7,0.3
CCOC(=O)c1ccc(NC(=O)Cn2nnc3ccccc32)cc1,-6.0,-0.6,-0.7,-0.9
OCCN1CCN(CCCN2c3ccccc3CCc3ccccc32)CC1,-0.5,-0.2,13.4*,6.0
c1coc(CSSCc2ccco2)c1,8.5,0.0,13.1*,-17.9
O=C(Nc1ccccc1Cl)c1cc(C2CCCN(C(=O)c3ccccc3)C2)on1 (stereo not given),-10.1,-0.2,6.9,10.8*
CCOc1ccc(C(=O)Nc2cccc(-c3nc4ccccc4[nH]3)c2C)cc1[N+](=O)[O-],-28.4,-0.5,1.9,2.8
CCO[C@H]1OC(C(=O)NCc2ccccc2)=C[C@@H](c2ccc(C(F)(F)F)cc2)[C@@H]1CCCO,-9.7,-0.4,1.6,2.0
Cc1csc(N=Nc2ccc(N(C)C)cc2)[n+]1[O-],15.8,-0.9,11.2*,9.7
NC(=O)c1c(N)[nH]c(C(=O)c2ccccc2)c1-c1ccc2ccccc2c1,15.9,.,-27.9,-44.6
C/C(=N/NC(=O)c1cc2ccccc2cc1O)C1C(=O)c2ccccc2C1=O,28.6*,0.5,6.2,-3.7
CCN(C(=O)CSc1nc2ccc(OC)cc2[nH]1)C1CCS(=O)(=O)C1 (stereo not given),3.3,-0.3,5.8,2.2
CCc1nn(CC(=O)NCCCN(CC)Cc2ccccc2)c(=O)c2cc3sccc3n12,-1.5,-0.7,10.6*,2.8
COC(=O)[C@]12C[C@H](CC(=O)NCc3ccc(OC)c(OC)c3)C(=O)N(Cc3ccc4c(c3)OCO4)C1=C[C@H](COCc1ccccc1)O[C@@H]2C,-10.8,.,2.3,3.7
CCc1ccc(NC(=O)CN(CC(=O)Nc2ccc(CC)cc2)CC(C)O)cc1 (stereo not given),-25.4,0.4,11.1*,-1.1
Nc1nc2ccc(S(=O)(=O)N3CCCCC3)cc2s1,-4.2,-0.1,47.8*,0.9
O=C(O)CCN(Cc1ccccc1)S(=O)(=O)c1ccccc1Cl,-2.7,-0.3,0.3,-8.3
CCCCNS(=O)(=O)/C=C/c1cc2c(cc1CNC(=O)OC(C)(C)C)OCO2,2.6,.,-9.5,-11.2
CCOC(=O)C1(CCc2ccccc2)CCN(Cc2ccc(C(=O)OC)cc2)CC1,-1.1,0.1,-35.9,-44.6
C=CCc1cccc(CNc2nc3ccccc3n2CC)c1O,7.6,39.8*,0.5,-0.2
CC(C)C[C@H]1COc2cc(Br)ccc2S(=O)(=O)N1Cc1cn(Cc2ccco2)nn1,-5.5,.,0.2,2.1
